Source: PubChem BioAssay AID588747 (Vanderbilt Specialized Chemistry Center, 2011)
Calls of active or inactive are those of the source.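 The calls were made as follows: active = a dose-dependent rise in calcium signal, with potency and percent of maximal acetylcholine response fitted; inactive = the rest.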

target: Muscarinic acetylcholine receptor M5 (Homo sapiens) (UniProt P08912); experiment: potentiation of ACh at human M5 – CHO cells, calcium fluorescence, counter-screen for M4 PAM project, dose response (AID 588747); conditions: CHO hM5, calcium Fluo-4 fluorescence, ACh EC20 potentiation; series mostly up to 30 µM
Procedure, shortened: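 Material: human M5-expressing CHO cells; Also added: acetylcholine at EC20, then acetylcholine at EC80; Measured by: Fluo-4 calcium fluorescence; Controls: 1 mM acetylcholine as maximal response; Times: compound pre-incubation 144 s, EC80 ACh 86 s after EC20, 37 °C; Doses: concentration series, log M −9.29 to −4.52, 0.3% DMSO.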

Muscarinic acetylcholine receptor M5 (Homo sapiens), sequence (P08912 whole entry, looked up): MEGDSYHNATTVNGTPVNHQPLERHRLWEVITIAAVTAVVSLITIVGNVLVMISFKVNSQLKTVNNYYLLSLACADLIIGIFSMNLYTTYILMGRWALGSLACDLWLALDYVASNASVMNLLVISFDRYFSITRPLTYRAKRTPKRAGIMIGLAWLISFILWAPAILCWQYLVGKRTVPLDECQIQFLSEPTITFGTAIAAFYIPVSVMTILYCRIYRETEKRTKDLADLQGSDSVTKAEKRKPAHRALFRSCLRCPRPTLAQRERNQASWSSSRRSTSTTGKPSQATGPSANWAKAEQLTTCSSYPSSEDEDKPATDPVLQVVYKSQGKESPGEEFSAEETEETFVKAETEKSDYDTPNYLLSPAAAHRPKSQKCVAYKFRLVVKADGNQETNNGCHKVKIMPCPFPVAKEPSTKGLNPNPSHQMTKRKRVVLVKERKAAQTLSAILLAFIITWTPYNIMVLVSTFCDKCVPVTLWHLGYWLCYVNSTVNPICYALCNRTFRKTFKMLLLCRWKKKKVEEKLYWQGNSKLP

SMILES	outcome
Cc1nc2sc(C(=O)NCc3cccc(F)c3F)c(N)c2c(C)c1Cl	inactive
Cc1nc2sc(C(=O)NCCc3ccncc3)c(N)c2c(C)c1Cl	inactive
Cc1nc2sc(C(=O)NCc3ccncn3)c(N)c2c(C)c1Cl	inactive
Cc1nc2sc(C(=O)NCc3nccs3)c(N)c2c(C)c1Cl	inactive
Cc1nc2sc(C(=O)NC3CC3)c(N)c2c(C)c1Cl	inactive
